Data on six molecules can be found in article PMC11061834 (Journal of Natural Products, 2024).

The test system of one series is 3T3-L1 cells. Put plainly: Cell viability / cytotoxicity, CCK-8 assay. Format: cell-based. To be noted: CCK-8, 48 h. In outline:
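3T3-L1 preadipocytes were seeded at 1 × 10^3 cells per well and incubated for 12 h. They were then exposed to varying concentrations of test compound for 48 h. Viability was measured with the CCK-8 kit following the manufacturer's guidelines, reading optical density at 450 nm. Data are means ± SD from triplicate experiments (n = 3), compared by Student's t test at P ≤ 0.05.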

The conditions of series [1]: cited from earlier work.
For a further series, the system named is PPARγ. To be noted: cited from earlier work.

Consider `COc1ccc(C[C@@H]2c3cc(Oc4cc(C[C@@H]5c6cc(OC)c(OC)cc6CCN5C)ccc4O)c(OC)cc3CCN2C)cc1` [Compound 7, neferine], for which, in the series with 3T3-L1 cells, the maximum noncytotoxic concentration is 10 µM. Besides, in series [1], the “antiadipogenic activity (in words)” value is “antiadipogenic activity”. Moreover, the “PPARγ inhibitory effect (in words)” value in the series on PPARγ is reported as “PPARγ inhibitory effect”.
In turn, `C=C(c1ccc(O)c(Oc2cc3c(cc2OC)CCN(C)[C@@H]3Cc2ccc(OC)cc2)c1)[C@H]1c2cc(OC)c(OC)cc2CCN1C` [Compound 3, 1R,1′S-neoneferine A] registered a maximum noncytotoxic concentration with 3T3-L1 cells of 5 µM.
Same read-out and setting: to `C=C(c1ccc(O)c(Oc2cc3c(cc2OC)CCN(C)[C@@H]3Cc2ccc(OC)cc2)c1)[C@@H]1c2cc(OC)c(OC)cc2CCN1C` [Compound 2, 1R,1′R-neoneferine A] belongs 15 µM; to `C=C(c1ccc(O)c(Oc2cc3c(cc2OC)CCN(C)[C@@H]3Cc2ccc(OC)cc2)c1)[C@@H]1c2cc(O)c(OC)cc2CCN1C` [Compound 4, 1R,1′R-neoisoliensinine A], 10 µM.
The same measure, in the same setting: to `C=C(c1ccc(O)c(Oc2cc3c(cc2OC)CCN(C)[C@@H]3Cc2ccc(OC)cc2)c1)[C@H]1c2cc(O)c(OC)cc2CCN1C` [Compound 5, 1R,1′S-neoisoliensinine A] belongs 5 µM; to `COc1ccc(C[C@@H]2c3cc(Oc4cc(C[C@H]5c6cc(OC)c(OC)cc6CCN5C)ccc4O)c(OC)cc3CCN2C)cc1` [Compound 8, 1′-epi-neferine], 5 µM.
